Measured values reported in article PMC3775155 (Clinical Drug Investigation, 2013).
“And” between values parts separate entries of the source, which are not always exact repeats. Equal entries are not always repeated. Where two headings read alike, the source gives them in different places.

What was measured:
[1] = type: in vivo, human
[2] = type: in vivo, human; remark: listed apart in the source
[3] = Adverse events in the bupropion study; type: in vivo, human; settings: monotherapy period, days 1–14, n = 30
[4] = type: in vivo, human; settings: for AUC / Cmax: female, human, plasma, oral; for AUC: AUC24, least-squares mean, day 21; for Cmax: least-squares mean; for AUC24 ratio (test/reference) / Cmax ratio (test/reference): with vortioxetine vs alone
[5] = Pharmacological activity of the major metabolite; settings: major carboxylic acid metabolite
[6] = Nonclinical pharmacology study: blood–brain barrier penetration; settings: based on a nonclinical pharmacology study, unpublished results
[7] = Plasma metabolic ratio of metabolite; type: in vivo; settings: minor hydroxyl metabolite of vortioxetine
CYP2A6 = experiment: In vitro CYP inhibition; type: in vitro ADME
CYP2B6 = experiment: In vitro CYP inhibition; type: in vitro ADME
CYP2C19 = experiment: In vitro CYP inhibition; type: in vitro ADME
[8] = type: in vivo, human; remark: listed apart in the source
Method in brief: (§1)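 Open-label, randomized, 1-sequence design in healthy adults aged 18–55 y with BMI 19–30 kg/m2 (N = 36 across two arms). Test compound given as a single 10 mg dose on day 1, then a 14-day washout. The azole antifungal was given at 200 mg once daily on days 15–21, with test compound 10 mg on day 21. EDTA plasma was sampled predose and 1–120 h postdose on days 1 and 21. Analysis used SPE and HPLC. Noncompartmental AUClast, AUC∞ and Cmax were derived. A mixed-effects model (treatment fixed, subject random) was applied, and back-transformed LS-mean ratios with 90% CI are reported.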

CYP2E1 = experiment: In vitro CYP inhibition; type: in vitro ADME
[9] = type: in vivo, human; remark: listed apart in the source
[10] = type: in vivo, human; remark: listed apart in the source
[11] = type: in vivo, human; remark: listed apart in the source
Method in brief: as §1, with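 “antifungal (CYP3A/P-gp inhibitor)” for “antifungal”, “400” for “200”, “gave” for “was applied, and”, “CI.” for “CI are reported.”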

CYP2D6 = experiment: In vitro CYP inhibition; type: in vitro ADME
CYP1A2 = experiment: In vitro CYP inhibition; type: in vitro ADME
CYP2C8 = experiment: In vitro CYP inhibition; type: in vitro ADME
CYP3A4/5 = experiment: In vitro CYP inhibition; type: in vitro ADME
CYP2C9 = experiment: In vitro CYP inhibition; type: in vitro ADME
[12] = cited from earlier work
[13] = cited from earlier work; remark: listed apart in the source
[14] = type: in vivo, human; remark: listed apart in the source
P-glycoprotein (P-gp) = P-glycoprotein (P-gp) (Homo sapiens, UniProt P08183); experiment: In vitro P-gp net efflux ratio; type: in vitro ADME; settings: compared with digoxin; unpublished results
[15] = multiple daily doses of vortioxetine 10 mg; CYP2D6 probe; cited from earlier work
[16] = omeprazole 40 mg single dose + vortioxetine 10 mg at steady state (test), day 16
[17] = omeprazole 40 mg single dose alone (reference), day 1
[18] = concomitant agent alone (reference): placebo + EE/L 30/150 μg for 21 days
[19] = vortioxetine 10 mg + EE/L 30/150 μg for 21 days (test)
[20] = co-administered with fluconazole vs vortioxetine alone
[21] = co-administered with bupropion vs vortioxetine alone
[22] = co-administered with ketoconazole vs vortioxetine alone
[23] = co-administered with rifampicin vs vortioxetine alone

Sequence of P-glycoprotein (P-gp) (P08183 whole entry): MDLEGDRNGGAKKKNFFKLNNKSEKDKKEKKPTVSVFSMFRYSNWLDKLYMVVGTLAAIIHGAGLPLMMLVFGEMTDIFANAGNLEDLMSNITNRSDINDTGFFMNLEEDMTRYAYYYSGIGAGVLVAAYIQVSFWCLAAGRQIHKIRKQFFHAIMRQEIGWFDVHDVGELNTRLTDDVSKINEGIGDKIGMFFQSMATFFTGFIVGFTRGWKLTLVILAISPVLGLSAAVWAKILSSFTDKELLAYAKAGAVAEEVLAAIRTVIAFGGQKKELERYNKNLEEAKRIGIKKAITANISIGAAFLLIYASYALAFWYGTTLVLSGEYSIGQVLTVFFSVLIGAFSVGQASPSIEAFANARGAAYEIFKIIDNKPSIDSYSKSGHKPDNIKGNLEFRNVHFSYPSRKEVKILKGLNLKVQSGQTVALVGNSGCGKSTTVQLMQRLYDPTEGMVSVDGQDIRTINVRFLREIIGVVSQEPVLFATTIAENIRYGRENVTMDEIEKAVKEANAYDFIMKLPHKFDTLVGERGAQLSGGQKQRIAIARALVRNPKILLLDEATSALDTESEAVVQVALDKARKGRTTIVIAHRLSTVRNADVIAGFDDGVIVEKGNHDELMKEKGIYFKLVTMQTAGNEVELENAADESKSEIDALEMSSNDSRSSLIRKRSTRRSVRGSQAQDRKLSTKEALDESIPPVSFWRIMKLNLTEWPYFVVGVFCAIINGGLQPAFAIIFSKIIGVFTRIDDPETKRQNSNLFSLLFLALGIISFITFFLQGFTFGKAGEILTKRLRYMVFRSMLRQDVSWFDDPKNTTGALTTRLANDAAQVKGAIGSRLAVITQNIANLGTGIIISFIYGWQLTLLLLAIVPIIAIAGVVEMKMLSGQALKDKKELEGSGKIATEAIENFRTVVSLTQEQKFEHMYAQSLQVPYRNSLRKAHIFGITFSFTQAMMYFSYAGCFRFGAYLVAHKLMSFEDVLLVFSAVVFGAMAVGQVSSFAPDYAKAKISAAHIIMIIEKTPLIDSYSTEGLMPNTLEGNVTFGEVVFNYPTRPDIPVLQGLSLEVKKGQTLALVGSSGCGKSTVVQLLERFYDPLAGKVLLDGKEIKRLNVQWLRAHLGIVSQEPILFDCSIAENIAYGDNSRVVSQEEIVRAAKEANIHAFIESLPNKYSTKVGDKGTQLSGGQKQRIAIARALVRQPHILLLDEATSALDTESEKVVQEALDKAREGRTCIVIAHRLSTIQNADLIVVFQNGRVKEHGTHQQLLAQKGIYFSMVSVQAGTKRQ

COc1ccc2nc([S+]([O-])Cc3ncc(CO)c(OC)c3C)[nH]c2c1 (centres unmarked) [5′-Hydroxyomeprazole, 5′-hydroxyomeprazole]
AUC∞, least-squares mean [1, 16]: 976 ng·h/mL
Cmax, least-squares mean [1, 16]: 411 ng/mL
AUC∞, least-squares mean [1, 17]: 997 ng·h/mL
Cmax, least-squares mean [1, 17]: 392 ng/mL
AUC∞ ratio (test/reference) ([1]; with vortioxetine vs alone): 97.9%
Cmax ratio (test/reference) ([1]; with vortioxetine vs alone): 104%

CC(NC(C)(C)C)C(=O)c1cccc(Cl)c1 (centres unmarked) [Bupropion, bupropion]
Cmax greater when given with vortioxetine than without ([2]; bupropion with vs without vortioxetine): 18%
AUC ([2]; human, plasma, 150 mg): 791 ng·h/mL
Cmax, least-squares mean ([2]; vortioxetine 10 mg once daily + bupropion 150 mg twice daily (test), day 28): 177 ng/mL
AUC24 ratio (test/reference) ([2]; with vortioxetine vs alone): 99.22%
Cmax ratio (test/reference) ([2]; with vortioxetine vs alone): 117.98%
Abnormal dreams [3]: 0 number of subjects (%)
Agitation [3]: 0 number of subjects (%)
Anxiety [3]: 0 number of subjects (%)
Any adverse event [3]: 19 (63.3) number of subjects (%)
Constipation [3]: 0 number of subjects (%)
Dizziness [3]: 3 (10.0) number of subjects (%)
Dyspepsia [3]: 2 (6.7) number of subjects (%)
Fatigue [3]: 0 number of subjects (%)
Headache [3]: 10 (33.3) number of subjects (%)
Hyperhidrosis [3]: 1 (3.3) number of subjects (%)
Insomnia [3]: 1 (3.3) number of subjects (%)
Nausea [3]: 5 (16.7) number of subjects (%)
Oropharyngeal pain [3]: 0 number of subjects (%)
Palpitations [3]: 2 (6.7) number of subjects (%)
Somnolence [3]: 3 (10.0) number of subjects (%)
Tremor [3]: 1 (3.3) number of subjects (%)
URTI (upper respiratory tract infection) [3]: 3 (10.0) number of subjects (%)
Vertigo [3]: 1 (3.3) number of subjects (%)
Vomiting [3]: 2 (6.7) number of subjects (%)

C#C[C@]1(O)CC[C@H]2[C@@H]3CCc4cc(O)ccc4[C@H]3CC[C@@]21C [Ethinyl estradiol, ethinyl estradiol]
AUC [4, 18]: 0.857 ng·h/mL
AUC [4, 19]: 0.85 ng·h/mL
Cmax [4, 19]: 0.0816 ng/mL
AUC24 ratio (test/reference) [4]: 99.19%
Cmax ratio (test/reference) [4]: 93.87%

C#C[C@]1(O)CC[C@H]2[C@@H]3CCC4=CC(=O)CC[C@@H]4[C@H]3CC[C@@]21CC [Levonorgestrel, levonorgestrel]
AUC [4, 18]: 86.8 ng·h/mL
Cmax [4, 18]: 6.76 ng/mL
Cmax [4, 19]: 7.23 ng/mL
AUC24 ratio (test/reference) [4]: 102.07%
Cmax ratio (test/reference) [4]: 107.06%

Cc1cc(C(=O)O)ccc1Sc1ccccc1N1CCNCC1 [Lu AA34443]
pharmacological activity [5]: pharmacologically inactive

Cc1ccc(Sc2cc(O)ccc2N2CCNCC2)c(C)c1 [Lu AA39835]
penetration of the blood–brain barrier [6]: not expected to penetrate the blood–brain barrier
plasma metabolic ratio [7]: ≤ 4%

COc1ccc2[nH]c([S+]([O-])Cc3ncc(C)c(OC)c3C)nc2c1 (centres unmarked) [Omeprazole, omeprazole]
AUC(0-inf) ([1]; human, plasma, 40 mg): 1110 ng·h/mL
Cmax ([1]; human, plasma, 40 mg): 550 ng/mL
Cmax greater when given with vortioxetine than without ([1]; omeprazole with vs without vortioxetine): 11%
Cmax ratio (test/reference) ([1]; with vortioxetine vs alone): 111%

Br.Cc1ccc(Sc2ccccc2N2CCNCC2)c(C)c1 [Vortioxetine, 1-[2-(2,4-dimethylphenylsulfanyl)-phenyl]-piperazine-hydrobromide]
inhibitory concentration/inhibition constant ratio ([I]/Ki) (CYP2A6): ≤ 0.024
inhibitory concentration/inhibition constant ratio ([I]/Ki) (CYP2B6): ≤ 0.024
inhibitory concentration/inhibition constant ratio ([I]/Ki) (CYP2C19): ≤ 0.024
increase in vortioxetine AUC [8, 20]: 46%
increase in vortioxetine Cmax [8, 20]: 15%
AUC(0-t) ([8]; human, plasma, 10 mg): 222 ng·h/mL
Cmax ([8]; human, plasma, 10 mg): 4.52 ng/mL
AUClast ratio (test/reference) ([8]; with fluconazole vs alone): 146.17%
Cmax ratio (test/reference) ([8]; with fluconazole vs alone): 114.64%
inhibitory concentration/inhibition constant ratio ([I]/Ki) (CYP2E1): ≤ 0.024
AUC ([9]; human, plasma, 10 mg): 243 ng·h/mL
Cmax ([9]; human, plasma, 10 mg): 13.8 ng/mL
AUC24 ratio (test/reference) ([9]; with omeprazole vs alone): 105.5%
Cmax ratio (test/reference) ([9]; with omeprazole vs alone): 100.5%
increase in exposure of vortioxetine ([10]; bupropion added to vortioxetine): approximately 100%
increase in vortioxetine AUC [10, 21]: 128%
increase in vortioxetine Cmax [10, 21]: 114%
AUC ([10]; human, plasma, 10 mg): 308 ng·h/mL
Cmax ([10]; human, plasma, 10 mg): 15.9 ng/mL
AUC24 ratio (test/reference) ([10]; with bupropion vs alone): 228.30%
Cmax ratio (test/reference) ([10]; with bupropion vs alone): 213.57%
increase in vortioxetine AUC [11, 22]: 30%
increase in vortioxetine Cmax [11, 22]: 26%
AUC(0-t) ([11]; human, plasma, 10 mg): 262 ng·h/mL
Cmax ([11]; human, plasma, 10 mg): 4.92 ng/mL
AUClast ratio (test/reference) ([11]; with ketoconazole vs alone): 130.48%
Cmax ratio (test/reference) ([11]; with ketoconazole vs alone): 125.73%
inhibitory concentration/inhibition constant ratio ([I]/Ki) (CYP2D6): ≤ 0.024
inhibitory concentration/inhibition constant ratio ([I]/Ki) (CYP1A2): ≤ 0.024
Abnormal dreams [3]: 2 (6.7) number of subjects (%)
Agitation [3]: 0 number of subjects (%)
Anxiety [3]: 0 number of subjects (%)
Constipation [3]: 3 (10.0) number of subjects (%)
Dizziness [3]: 1 (3.3) number of subjects (%)
Dyspepsia [3]: 1 (3.3) number of subjects (%)
Fatigue [3]: 1 (3.3) number of subjects (%)
Headache [3]: 4 (13.3) number of subjects (%)
Hyperhidrosis [3]: 0 number of subjects (%)
Insomnia [3]: 1 (3.3) number of subjects (%)
Nausea [3]: 9 (30.0) number of subjects (%)
Oropharyngeal pain [3]: 0 number of subjects (%)
Palpitations [3]: 2 (6.7) number of subjects (%)
Somnolence [3]: 0 number of subjects (%)
Tremor [3]: 0 number of subjects (%)
URTI (upper respiratory tract infection) [3]: 0 number of subjects (%)
Vertigo [3]: 0 number of subjects (%)
Vomiting [3]: 3 (10.0) number of subjects (%)
inhibitory concentration/inhibition constant ratio ([I]/Ki) (CYP2C8): ≤ 0.024
inhibitory concentration/inhibition constant ratio ([I]/Ki) (CYP3A4/5): ≤ 0.024
inhibitory concentration/inhibition constant ratio ([I]/Ki) (CYP2C9): ≤ 0.024
elimination half-life [12]: 57 h
steady-state volume of distribution [12]: approximately 2600 L
oral bioavailability ([12]; independent of food): 75%
drug-related material excreted in the feces [13]: one-third
drug-related material excreted in the urine ([13]; primarily as Lu AA34443 and its glucuronide): two-thirds
decrease in vortioxetine AUC (exposure) [14, 23]: 72% and 72 to 77%
decrease in vortioxetine Cmax [14, 23]: 51%
AUC(0-t) ([14]; human, plasma, 20 mg): 438 ng·h/mL
Cmax ([14]; human, plasma, 20 mg): 8.92 ng/mL
AUClast ratio (test/reference) ([14]; with rifampicin vs alone): 27.74%
Cmax ratio (test/reference) ([14]; with rifampicin vs alone): 49.11%
in vitro net efflux ratio (P-gp substrate) (P-glycoprotein (P-gp)): much lower than that of the P-gp substrate digoxin

COc1ccc2c(c1)[C@]13CCCC[C@@H]1[C@H](C2)N(C)CC3 [dextromethorphan]
decrease in plasma exposure of probe substrate by vortioxetine [15]: up to 24%
